What was measured:
Assay type in all cases: cell-based
[1] = target: T1, Serine/threonine-protein kinase Nek9 (Homo sapiens) (UniProt Q8TD19); assay: Inhibition of NEK9 Lys1 labeling site harbouring RTEDDSLVVWKEVDLTR in human A-375 cells at 5 uM by KiNativ Profiling analysis relative to control
T1 sequence (whole entry): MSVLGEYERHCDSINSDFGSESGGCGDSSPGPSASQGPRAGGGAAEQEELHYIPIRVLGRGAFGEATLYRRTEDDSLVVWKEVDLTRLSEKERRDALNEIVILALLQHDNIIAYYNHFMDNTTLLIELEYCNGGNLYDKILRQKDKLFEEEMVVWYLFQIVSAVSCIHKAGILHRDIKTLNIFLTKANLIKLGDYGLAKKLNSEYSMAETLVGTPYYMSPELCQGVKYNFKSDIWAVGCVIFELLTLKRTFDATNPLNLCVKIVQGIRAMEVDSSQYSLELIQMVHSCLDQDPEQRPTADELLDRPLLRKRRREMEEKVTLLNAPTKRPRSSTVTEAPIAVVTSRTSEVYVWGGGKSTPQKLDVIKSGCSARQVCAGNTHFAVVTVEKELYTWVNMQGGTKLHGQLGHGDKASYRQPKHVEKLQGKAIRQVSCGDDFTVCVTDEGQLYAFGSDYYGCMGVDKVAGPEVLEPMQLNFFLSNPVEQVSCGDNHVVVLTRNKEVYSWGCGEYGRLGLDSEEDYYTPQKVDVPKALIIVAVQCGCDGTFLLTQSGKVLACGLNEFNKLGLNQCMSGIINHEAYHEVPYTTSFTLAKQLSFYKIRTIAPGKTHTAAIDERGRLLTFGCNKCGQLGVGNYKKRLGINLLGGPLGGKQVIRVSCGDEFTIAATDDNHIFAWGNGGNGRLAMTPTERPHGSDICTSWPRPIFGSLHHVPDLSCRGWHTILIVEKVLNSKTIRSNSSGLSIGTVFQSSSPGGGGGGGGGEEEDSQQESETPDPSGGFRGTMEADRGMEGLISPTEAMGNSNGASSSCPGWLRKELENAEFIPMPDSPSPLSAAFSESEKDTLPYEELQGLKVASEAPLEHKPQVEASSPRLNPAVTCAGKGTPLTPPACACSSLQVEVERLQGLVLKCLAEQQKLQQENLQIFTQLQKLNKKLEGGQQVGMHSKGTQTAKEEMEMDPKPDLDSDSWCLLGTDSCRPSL

[2] = target: Phosphatidylinositol 4,5-bisphosphate 3-kinase catalytic subunit beta isoform (Homo sapiens) (UniProt P42338); assay: Inhibition of PIK3CB ATP labeling site in human A-375 cells at 0.05 uM by KiNativ Profiling analysis relative to control
Phosphatidylinositol 4,5-bisphosphate 3-kinase catalytic subunit beta isoform (Homo sapiens), sequence (P42338 whole entry, looked up, canonical isoform): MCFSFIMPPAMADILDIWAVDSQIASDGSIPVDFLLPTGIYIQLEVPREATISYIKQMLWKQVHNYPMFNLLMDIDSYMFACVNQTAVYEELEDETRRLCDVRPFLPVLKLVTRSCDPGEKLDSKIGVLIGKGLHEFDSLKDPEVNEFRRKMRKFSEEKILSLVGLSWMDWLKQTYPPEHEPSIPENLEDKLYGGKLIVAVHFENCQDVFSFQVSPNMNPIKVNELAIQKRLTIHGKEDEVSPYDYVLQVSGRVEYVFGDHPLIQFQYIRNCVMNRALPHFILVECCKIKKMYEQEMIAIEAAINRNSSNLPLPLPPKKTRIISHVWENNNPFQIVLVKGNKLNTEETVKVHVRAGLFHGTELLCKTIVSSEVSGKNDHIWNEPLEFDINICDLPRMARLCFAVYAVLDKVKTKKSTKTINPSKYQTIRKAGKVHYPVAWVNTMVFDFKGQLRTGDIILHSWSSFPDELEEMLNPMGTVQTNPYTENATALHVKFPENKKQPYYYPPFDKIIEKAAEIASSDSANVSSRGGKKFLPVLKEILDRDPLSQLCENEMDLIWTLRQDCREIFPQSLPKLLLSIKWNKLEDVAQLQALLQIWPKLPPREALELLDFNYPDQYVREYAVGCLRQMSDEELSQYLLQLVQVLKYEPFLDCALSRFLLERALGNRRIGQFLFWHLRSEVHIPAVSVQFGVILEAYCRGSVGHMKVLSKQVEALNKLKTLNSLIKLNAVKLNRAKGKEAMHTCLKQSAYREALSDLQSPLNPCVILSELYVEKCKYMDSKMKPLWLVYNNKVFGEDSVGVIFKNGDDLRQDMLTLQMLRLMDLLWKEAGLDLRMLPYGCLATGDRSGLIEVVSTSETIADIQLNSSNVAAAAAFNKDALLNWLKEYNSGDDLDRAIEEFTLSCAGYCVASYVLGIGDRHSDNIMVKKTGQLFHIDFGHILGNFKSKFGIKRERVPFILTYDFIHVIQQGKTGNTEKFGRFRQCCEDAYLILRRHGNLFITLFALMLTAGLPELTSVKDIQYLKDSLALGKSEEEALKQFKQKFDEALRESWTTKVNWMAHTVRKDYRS

[3] = target: Cyclin-dependent kinase 10 (Homo sapiens) (UniProt Q15131); assay: Inhibition of CDK10 Lys2 labeling site in human A-375 cells at 5 uM by KiNativ Profiling analysis relative to control
Cyclin-dependent kinase 10 (Homo sapiens), sequence (Q15131 whole entry): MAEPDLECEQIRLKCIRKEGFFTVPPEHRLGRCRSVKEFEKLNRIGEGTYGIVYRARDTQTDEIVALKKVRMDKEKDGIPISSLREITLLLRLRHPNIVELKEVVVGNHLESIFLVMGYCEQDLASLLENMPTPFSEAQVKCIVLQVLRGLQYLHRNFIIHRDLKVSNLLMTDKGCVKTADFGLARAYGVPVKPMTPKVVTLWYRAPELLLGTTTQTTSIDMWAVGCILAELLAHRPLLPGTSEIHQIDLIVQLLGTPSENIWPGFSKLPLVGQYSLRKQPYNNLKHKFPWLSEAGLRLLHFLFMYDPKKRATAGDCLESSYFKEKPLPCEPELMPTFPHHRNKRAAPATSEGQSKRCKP
Summary of the method: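 Intact A375 melanoma cells were treated with compound at 5 or 0.5 μM, then lysed. Lysate kinases were labeled with a lysine-reactive ATP or ADP-biotin probe (KiNativ). Inhibition is read as protection of each kinase labeling site from probe labeling.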

[4] = target: T2, Serine/threonine-protein kinase 3 (Homo sapiens) (UniProt Q13188); assay: Inhibition of MST2 Lys1 labeling site in human A-375 cells at 5 uM by KiNativ Profiling analysis relative to control
T2 sequence (whole entry): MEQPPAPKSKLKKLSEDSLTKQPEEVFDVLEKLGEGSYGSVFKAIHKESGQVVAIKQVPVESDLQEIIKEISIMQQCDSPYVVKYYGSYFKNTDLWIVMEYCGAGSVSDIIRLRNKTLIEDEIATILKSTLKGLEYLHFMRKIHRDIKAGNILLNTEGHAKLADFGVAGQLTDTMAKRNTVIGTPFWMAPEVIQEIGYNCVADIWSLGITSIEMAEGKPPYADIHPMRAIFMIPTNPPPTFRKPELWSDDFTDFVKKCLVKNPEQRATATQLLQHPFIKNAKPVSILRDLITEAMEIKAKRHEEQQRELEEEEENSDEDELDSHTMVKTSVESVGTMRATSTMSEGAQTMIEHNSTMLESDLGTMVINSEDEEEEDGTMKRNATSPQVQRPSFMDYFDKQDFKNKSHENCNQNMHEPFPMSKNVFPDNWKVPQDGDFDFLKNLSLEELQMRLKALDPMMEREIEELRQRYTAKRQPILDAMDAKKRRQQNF

[5] = target: T3, Mitogen-activated protein kinase 13 (Homo sapiens) (UniProt O15264); assay: Inhibition of p38 delta Lys2 labeling site in human A-375 cells at 5 uM by KiNativ Profiling analysis relative to control
T3 sequence (whole entry): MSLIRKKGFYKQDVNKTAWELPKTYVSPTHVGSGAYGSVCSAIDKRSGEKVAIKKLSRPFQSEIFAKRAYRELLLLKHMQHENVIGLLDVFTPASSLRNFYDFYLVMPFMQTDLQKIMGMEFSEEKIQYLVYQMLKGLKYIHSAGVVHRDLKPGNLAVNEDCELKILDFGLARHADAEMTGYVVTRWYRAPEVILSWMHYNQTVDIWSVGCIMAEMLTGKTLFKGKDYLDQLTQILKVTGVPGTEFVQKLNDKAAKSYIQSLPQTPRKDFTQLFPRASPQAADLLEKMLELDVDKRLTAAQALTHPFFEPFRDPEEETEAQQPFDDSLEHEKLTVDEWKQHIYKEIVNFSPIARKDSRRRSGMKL

[6] = target: Tyrosine-protein kinase Fer (Homo sapiens, UniProt P16591); assay: Inhibition of FER Lys1 labeling site harbouring TSVAVKTCKEDLPQELKin human A-375 cells at 0.5 uM by KiNativ Profiling analysis relative to control
Tyrosine-protein kinase Fer, sequence (P16591 whole entry, looked up): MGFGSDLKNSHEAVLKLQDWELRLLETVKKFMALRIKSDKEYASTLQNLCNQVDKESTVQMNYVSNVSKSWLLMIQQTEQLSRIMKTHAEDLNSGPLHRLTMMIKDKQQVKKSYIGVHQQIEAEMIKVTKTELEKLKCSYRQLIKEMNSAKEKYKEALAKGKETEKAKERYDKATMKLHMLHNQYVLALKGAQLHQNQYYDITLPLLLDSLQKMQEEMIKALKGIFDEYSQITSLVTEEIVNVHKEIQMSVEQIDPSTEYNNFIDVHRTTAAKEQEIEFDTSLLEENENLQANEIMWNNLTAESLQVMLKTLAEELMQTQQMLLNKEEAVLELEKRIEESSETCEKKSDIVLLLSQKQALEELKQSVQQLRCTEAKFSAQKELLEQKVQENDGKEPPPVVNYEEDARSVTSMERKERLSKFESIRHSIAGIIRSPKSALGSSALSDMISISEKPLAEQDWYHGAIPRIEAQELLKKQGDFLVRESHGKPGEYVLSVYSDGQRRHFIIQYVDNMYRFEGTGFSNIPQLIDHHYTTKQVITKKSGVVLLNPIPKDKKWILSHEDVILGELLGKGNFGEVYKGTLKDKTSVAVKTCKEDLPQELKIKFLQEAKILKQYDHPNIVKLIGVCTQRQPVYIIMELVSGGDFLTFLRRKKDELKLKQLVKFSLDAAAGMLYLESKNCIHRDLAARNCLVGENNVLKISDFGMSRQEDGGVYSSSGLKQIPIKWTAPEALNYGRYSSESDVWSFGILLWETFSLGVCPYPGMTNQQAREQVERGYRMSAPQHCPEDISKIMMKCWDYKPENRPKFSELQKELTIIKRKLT

[7] = target: T4, Aurora kinase A (Homo sapiens) (UniProt O14965); assay: Inhibition of AurA Lys2 labeling site in human A-375 cells at 5 uM by KiNativ Profiling analysis relative to control
T4 sequence (whole entry): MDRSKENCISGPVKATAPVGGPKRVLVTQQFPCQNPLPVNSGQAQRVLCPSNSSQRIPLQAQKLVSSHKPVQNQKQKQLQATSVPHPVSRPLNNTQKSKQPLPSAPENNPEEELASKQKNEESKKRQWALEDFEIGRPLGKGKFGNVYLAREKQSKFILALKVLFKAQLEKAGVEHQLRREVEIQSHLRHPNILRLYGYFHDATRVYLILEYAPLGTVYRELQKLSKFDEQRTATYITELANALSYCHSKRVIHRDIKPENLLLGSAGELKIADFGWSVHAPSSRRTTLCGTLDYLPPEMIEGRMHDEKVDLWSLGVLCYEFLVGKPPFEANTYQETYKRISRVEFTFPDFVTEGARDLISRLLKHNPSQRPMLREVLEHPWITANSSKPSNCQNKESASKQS
Summary of the method: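 Live A375 melanoma cells were treated with compound at 5 or 0.5 μM, then lysed. The lysates were labeled with a lysine-reactive ATP or ADP-biotin probe. Kinase protection from probe labeling was measured by KiNativ.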

Row | Structure (SMILES) | inhibition [1] [%] | inhibition [2] [%] | inhibition [3] [%] | inhibition [4] [%] | inhibition [5] [%] | inhibition [6] [%] | inhibition [7] [%]
1 | CCN1CCN(Cc2ccc(NC(=O)c3ccc(C)c(Oc4ccnc5[nH]ccc45)c3)cc2C(F)(F)F)CC1 | -3.9 | 3.1 | 65.4 | 13.7 | > 94 | 88.5 | -0.8
2 | CCN1CCN(Cc2ccc(NC(=O)c3ccc(C)c(/C=C/c4cnc5[nH]ccc5c4OC)c3)cc2C(F)(F)F)CC1 | 21 | 38.5 | 11.5 | 25 | 52.7 | 23.3 | 19.3

From ChEMBL document CHEMBL5696442, “Discovery of type II inhibitors of TGFβ-activated kinase 1 (TAK1) and mitogen-activated protein kinase kinase kinase kinase 2 (MAP4K2)” (J Med Chem, 2015)
